Assay outcomes (PubChem)
Shown are actives, neighbours in structure and some others; about 2.3% of the full set was active somewhere.
TRPC4 inh = TRPC4 (mouse) channel inhibition | AID 2247 | 300,000 compounds, 0.39% hits | HEK293 TRPC4beta/mu-opioid, DAMGO-evoked Fluo4 calcium flux; active compounds read low | B-score at 10 µM | Q9QUQ5;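 active means B-score over 3 SD under the library average, no early fluorescence shift, positive overall ratio signal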
Target sequence (Q9QUQ5 whole entry, looked up): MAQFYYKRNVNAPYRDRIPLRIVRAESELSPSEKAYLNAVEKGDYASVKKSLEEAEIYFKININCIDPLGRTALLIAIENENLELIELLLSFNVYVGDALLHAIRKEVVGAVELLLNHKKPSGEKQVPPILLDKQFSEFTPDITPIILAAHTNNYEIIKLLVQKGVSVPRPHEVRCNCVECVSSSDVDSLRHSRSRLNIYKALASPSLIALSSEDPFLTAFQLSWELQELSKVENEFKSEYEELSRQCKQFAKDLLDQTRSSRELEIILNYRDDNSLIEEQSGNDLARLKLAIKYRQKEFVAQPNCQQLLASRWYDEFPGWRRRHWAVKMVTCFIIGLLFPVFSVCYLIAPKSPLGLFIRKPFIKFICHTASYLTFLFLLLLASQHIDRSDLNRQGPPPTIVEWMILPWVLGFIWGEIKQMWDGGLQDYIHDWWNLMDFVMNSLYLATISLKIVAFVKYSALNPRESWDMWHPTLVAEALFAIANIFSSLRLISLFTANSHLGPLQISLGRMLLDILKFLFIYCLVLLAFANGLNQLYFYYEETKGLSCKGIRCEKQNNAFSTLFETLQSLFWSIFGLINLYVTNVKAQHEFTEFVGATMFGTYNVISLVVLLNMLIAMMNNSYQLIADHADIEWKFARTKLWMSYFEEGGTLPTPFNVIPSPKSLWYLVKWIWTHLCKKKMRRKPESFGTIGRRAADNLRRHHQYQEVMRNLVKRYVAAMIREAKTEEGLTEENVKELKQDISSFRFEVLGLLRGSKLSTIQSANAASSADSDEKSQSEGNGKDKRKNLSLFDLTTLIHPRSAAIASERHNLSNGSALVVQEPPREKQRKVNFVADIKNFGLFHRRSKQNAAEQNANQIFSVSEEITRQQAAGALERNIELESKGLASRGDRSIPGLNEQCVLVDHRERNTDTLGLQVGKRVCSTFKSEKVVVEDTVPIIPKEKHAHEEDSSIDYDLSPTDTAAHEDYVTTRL
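test system = HEK293 cells with stable TRPC4beta plus mu-opioid receptor expression | detection = Fluo4 Ca2+ flux fluorescence | read-out = integrated fluorescence ratio relative to baseline, converted to per-well B score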
TRPC4 PAM = allosterically enhances the mouse TRPC4 cation channel | 310,000 compounds, 0.42% hits | Q9QUQ5 | AID 2227 | B-score at 10 µM | HEK293 TRPC4beta/mu-opioid, DAMGO EC20, Fluo-4 Ca2+ flux; active compounds read high;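 active means B-score of calcium response area above 5 SD of library B-scores, with initial fluorescence ratio within 5 SD of library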;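 further: B-score of integrated fluorescence ratio over time as area under calcium response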
TRPC4 act = opens the mouse TRPC4 cation channel; Q9QUQ5; HEK293 TRPC4beta/mu-opioid, Fluo4 calcium fluorescence; active compounds read high; B-score at 10 µM; 310,000 compounds, 0.49% hits; AID 2237;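 active means B-score above 5 SD of library B-scores, and initial fluorescence ratio not above library mean plus 5 SD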;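 further: positive B-score marks a calcium rise read as TRPC4 activation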
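System – HEK293 cells stably co-expressing mouse TRPC4beta and mu-opioid receptor · Signal – Fluo4 calcium-sensitive dye fluorescence, kinetic, 1 Hz baseline · Benchmarks – buffer (low) and maximal DAMGO (high) · Read-out – B score of integrated fluorescence ratio per well · Incubation – dye loading 45 min room temperature, 110 s kinetic read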
TRPC6 activator = mouse TRPC6 channel activation; Q61143; HEK293-TRPC6 membrane potential dye fluorescence; active compounds read high; B-score at 10 µM; 310,000 compounds, 0.13% hits;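 active means B-score of the integrated fluorescence ratio above library mean plus 3 SD, and starting fluorescence ratio within library mean plus 5 SD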;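 further: higher score means more depolarization so channel activation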
TRPC6 inh = blocks the mouse TRPC6 cation channel. B-score at 10 µM. HEK293-TRPC6, membrane potential dye, ACh-evoked depolarization; active compounds read low. 310,000 compounds, 1.1% hits. AID 2553;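 active means B-score under library mean minus 3 SD, initial fluorescence not abnormally high, positive integrated signal ratio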;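 further: B-score derived from integrated fluorescence ratio over the kinetic read; more negative B-score means stronger inhibition of depolarization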
TRPC4 spec 2 = second selectivity test of TRPC6 inhibitors: effect on mouse TRPC4. inhibition, % at 10 µM. AID 2776. shares compounds with TRPC6 inh. 920 compounds, 42% hits. HEK293 TRPC4/MOR, membrane potential dye fluorescence; channel activated by saturating DAMGO dose;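 active means compounds whose fluorescence signal differed from control wells by over 3 SD, either direction, in both duplicate plates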
TRPC4 spec = tests whether TRPC6 inhibitors also affect mouse TRPC4 | shares compounds with TRPC6 inh | HEK293 TRPC4/mu-opioid, membrane potential fluorescence | activity change, negative = inhibition, % at 10 µM | 920 compounds, 61% hits;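 active means rise or fall in signal beyond 3 SD of buffer-only wells in both replicate plates, either sign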;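 further: integrated kinetic ratio of fluorescence range over baseline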
HEK293 MPD ctr 2-1 = second check of TRPC6 inhibitor effects in parental HEK293 cells. signal change vs control, % at 10 µM. shares compounds with TRPC6 inh. 920 compounds, 31% hits. parental HEK293 membrane potential dye fluorescence; maximal acetylcholine challenge after compound addition. AID 2779;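 active means membrane potential signal moving either way by over 3 SD of the maximum-effect control, in both duplicate plates, meaning non-specific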
HEK293 MPD ctr-1 = counter-screen for TRPC6 inhibitors: effect in parental HEK293 cells. 920 compounds, 60% hits. parental HEK293 membrane potential dye fluorescence. shares compounds with TRPC6 inh. membrane potential signal change, % at 10 µM. AID 2780;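 active means membrane potential signal shifting up or down by more than 3 SD of buffer-only wells, on both duplicate plates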
HEK293 MPD ctr-2 = counter-screen for TRPC6 modulators: effect in parental HEK293 cells; membrane potential dye fluorescence; membrane potential signal change, % at 10 µM; 2,400 compounds, 51% hits; AID 488924; shares compounds with TRPC6 inh;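 active means membrane potential signal moves up or down beyond 5 SD from buffer-only wells, on both duplicate plates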
HEK293 MPD ctr 2-2 = second counter-screen for TRPC6 modulators: effect in parental HEK293 cells | shares compounds with TRPC6 inh | membrane potential dye fluorescence; after compound, maximal acetylcholine stimulation | inhibition, % at 10 µM | 2,400 compounds, 14% hits | AID 488926;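 active means membrane potential signal drops by more than 5 SD from the mean control signal, in both duplicate plates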;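 further: plate controls were acetylcholine ECmax control wells for no effect and buffer only wells for full effect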
TRPC4 ctr mod = tests whether TRPC6 modulators also affect mouse TRPC4; shares compounds with TRPC6 inh; percent change from control (negative = decrease, positive = increase), % at 10 µM; HEK293 TRPC4/mu-opioid, membrane potential fluorescence; 2,400 compounds, 69% hits;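 active means membrane potential signal moved up or down beyond 5 SD of buffer control wells, in both duplicate plates, actives on both sides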;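 further: plate controls were assay buffer wells for no effect and DAMGO maximal-effect wells for full effect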
TRPC4/MOR inh 2 = second check of whether TRPC6 modulators also affect mouse TRPC4; shares compounds with TRPC6 inh; HEK293 TRPC4/mu-opioid, membrane potential dye fluorescence; stimulated with maximal-effect DAMGO; inhibition, % at 10 µM; 2,400 compounds, 55% hits; AID 488928;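 active means drop in membrane potential signal beyond 5 SD of the control wells in both duplicate plates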;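 further: TRPC4 counter screen for TRPC6 hits run under conditions tuned for TRPC6 not TRPC4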
TRPC6 block conf = mouse TRPC6 inhibitor confirmation; shares compounds with TRPC6 inh; 3,300 compounds, 43% hits; inhibition, % at 10 µM; HEK293-TRPC6, membrane potential dye, ACh-evoked depolarization;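 active means fluorescence ratio falls more than 5 SD below the full-stimulation control mean, in both duplicate runs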;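 further: integrated fluorescence ratio of peak minus minimum over baseline after agonist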
TRPC6 act conf = confirmation of mouse TRPC6 activators | shares compounds with TRPC6 inh | HEK293-TRPC6 membrane potential dye fluorescence, FDSS | activation, % at 10 µM | 2,800 compounds, 11% hits | AID 488961;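 active means ratio signal rise beyond 5 SD above unstimulated control wells' mean, seen in both duplicate runs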;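 further: plate controls were buffer EC0 wells for no effect and acetylcholine ECmax response for full effect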
An asterisk follows results filed as active; i = inactive; x = no result shown; ! = not confirmed by another sample.

SMILES | TRPC4 inh | TRPC4 PAM | TRPC4 act | TRPC6 activator | TRPC6 inh | HEK293 MPD ctr-2 | HEK293 MPD ctr 2-2 | TRPC4 ctr mod | TRPC4/MOR inh 2 | TRPC6 block conf | TRPC6 act conf | others
O=C(O)c1ccc(N2CCCC2=O)cc1 | i | i | i | i | i | x | x | x | x | x | x
Cn1ccnc1C1CCCCN1Cc1nc(-c2ccc3c(c2)OCO3)no1 (stereo not given) | i | i | i | i | -5.3* | 184.0%* | 62.5%* | 44.0%* | 40.0%* | 47.5%* | x
CC(CCc1ccccc1)NC(=O)C(C)OC(=O)c1ccco1 (stereo not given) | i | i | i | i | i | x | x | x | x | x | x
Cc1cccc2sc(N(CCCN(C)C)C(=O)c3ccc4ncsc4c3)nc12 | i | i | i | i | -5.03* | i | i | i | 78.0%* | 45.0%* | i
CCN1CCN(C(=O)c2ccc(C)c(S(=O)(=O)Nc3cccc(C)c3)c2)CC1 | i | i | i | i | -5.77* | i | i | i | i | i | i
O=C1CN(C(=O)/C=C/c2cccc(Cl)c2)c2ccccc2N1 | i | i | i | i | -6.74* | x | x | x | x | i | i | TRPC4 spec 2=i;TRPC4 spec=i;HEK293 MPD ctr 2-1=i;HEK293 MPD ctr-1=i
Cc1cccc(NC(=S)NCc2ccncc2)c1C | i | i | i | i | i | x | x | x | x | x | x
CC(=O)c1cccc(NC(=O)CSc2nnnn2C2CCCC2)c1 | i | i | i | i | i | x | x | x | x | x | x
CN1C=CC=C/C1=C1\SC(=S)N(c2ccccc2)C1=O | i | i | i | i | i | x | x | x | x | x | x
COc1cc(S(=O)(=O)NC2CCCCC2)c(C)cc1C | i | i | i | i | i | x | x | x | x | x | x
Cc1c(OCC(=O)NCCCN2CCCC2=O)ccc2c3c(c(=O)oc12)CCC3 | i | i | i | i | -6.13* | -105.0%* | i | -19.0%* | i | i | i
O=C(Nc1ccc(F)c(Cl)c1)C1CC(=O)N(Cc2ccccc2)C1 (stereo not given) | i | i | i | i | -6.12* | i | i | -8.5%* | i | i | i
Cc1ccc(-n2cccn2)c(CN2CCCC(C(=O)c3ccc4c(c3)OCO4)C2)c1 (stereo not given) | -8* | i | i | i | -6.83* | 190.0%* | i | 14.5%* | 83.0%* | 53.0%* | x
CC(C)Cn1c(N2CCN(CC(=O)Nc3ccc(Cl)cc3)CC2)nc2ccccc21 | i | i | i | i | i | x | x | x | x | x | x
COc1ccc(-c2noc(N3CCC(C(=O)Nc4cccc(OC)c4)CC3)n2)cc1 | i | i | i | i | i | x | x | x | x | x | x
COc1ccc(Cn2nnnc2C(c2ccc(N(C)C)cc2)N2CCC(C(N)=O)CC2)cc1 (stereo not given) | i | i | i | i | i | x | x | x | x | x | x
Cc1nc(N2CCCCC2)sc1C(=O)c1cccc([N+](=O)[O-])c1 | i | i | i | i | -5.79* | i | i | i | i | i | i
CCOc1ccc2c(c1)-c1c(ssc1=S)C(C)(C)N2C(=O)CSC1=NCCS1 | i | i | i | i | i | x | x | x | x | x | x
O=C1CNC(=O)/C(=C\c2ccccc2)N1 | i | i | i | i | i | x | x | x | x | x | x
Cc1c2c(n3c(nc4ccccc43)c1C#N)N(CCN(C)C)CC2 | i | i | i | i | -10.6* | -324.0%* | 95.0%* | -59.5%* | 71.0%* | 69.5%* | i
Nc1nc(NCc2ccco2)nc(N2CCCCC2)c1[N+](=O)[O-] | i | i | i | i | i | x | x | x | x | x | x
CCOC(=O)N1CCC(N2CCN(C3CCCC3)C(CCO)C2)CC1 (stereo not given) | i | i | i | i | -8.15* | x | x | x | x | i | i | TRPC4 spec 2=i;TRPC4 spec=i;HEK293 MPD ctr 2-1=i;HEK293 MPD ctr-1=i
CCOC(=O)CC(NC(=O)c1ccc(C)cc1)c1ccc(C)cc1 (stereo not given) | i | i | i | i | i | x | x | x | x | x | x
FC(F)Sc1ccc(-n2cc(-c3ccc(Cl)cc3)[n+]3c2CCC3)cc1 | i | i | i | i | -7* | x | x | x | x | 52.9%* | i | TRPC4 spec 2=i;TRPC4 spec=-13.7%*;HEK293 MPD ctr 2-1=-39.5%*;HEK293 MPD ctr-1=-215.5%*
C/C(=N/OC(=O)c1c(-c2c(Cl)cccc2Cl)noc1C)c1cnccn1 | i | i | i | i | -8.1* | x | x | x | x | 68.9%* | i | TRPC4 spec 2=i;TRPC4 spec=i;HEK293 MPD ctr 2-1=27.0%*;HEK293 MPD ctr-1=i
SMILES | TRPC4 inh | TRPC4 PAM | TRPC4 act | TRPC6 activator | TRPC6 inh | HEK293 MPD ctr-2 | HEK293 MPD ctr 2-2 | TRPC4 ctr mod | TRPC4/MOR inh 2 | TRPC6 block conf | TRPC6 act conf | others
FC(F)Sc1ccc(-n2c(-c3ccc(Cl)cc3)c[n+]3c2CCC3)cc1 | i | i | i | i | i | x | x | x | x | x | x
Cc1ccc(S(=O)(=O)N2CCN(C(=O)COC(=O)/C=C/c3ccccc3[N+](=O)[O-])CC2)c(C)c1 | i | i | i | i | i | x | x | x | x | x | x
O=C(NCC(=O)N1CCOCC1)c1ccc(Cl)cc1 | i | i | i | i | -9.09* | i | i | i | i | i | i
O=C1c2ccccc2C(=O)c2c1cccc2N1CCCC1 | i | i | i | i | i | x | x | x | x | x | x
O=C(NCCCN1CCOCC1)C(=O)N/N=C/c1ccc2c(c1)OCO2 | i | i | i | i | -8.32* | x | x | x | x | i | i | TRPC4 spec 2=i;TRPC4 spec=i;HEK293 MPD ctr 2-1=i;HEK293 MPD ctr-1=i
CC(=O)Nc1cc(NC(C)=O)cc(C(=O)OCC(=O)Nc2ccc(S(=O)(=O)NC3=NCCCCC3)cc2)c1 | i | i | i | i | i | x | x | x | x | x | x
